A word on the IC50: it is the concentration that inhibits the measured activity by half. A word on the inhibition: it is the drop in the measured response relative to a control, in per cent. A word on the Tmax: it is the time at which the peak concentration occurs.

Active and inactive are the calls of the source. The calls are words filed in the database; no cut-off is given here.

One series relates to SiHa. In words: Antiproliferative activity against human SiHa cells assessed as reduction in cell viability measured after 72 hrs by CCK8 assay. It is filed as functional, cell-based. An outline of the steps:
(§1)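 Cells were seeded at 3×10³ cells/well and exposed to a range of concentrations or vehicle for 72 h. Viability was read by CCK-8 at 450 nm, with DMSO as blank and five replicates per sample. IC50 was calculated from the dose-response.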

In series [1] the target is Dual specificity mitogen-activated protein kinase kinase 1 (Homo sapiens) (UniProt Q02750). Description: Inhibition of recombinant human full length MEK1 at 1 uM using as unactive MAPK2 substrate incubated for 40 mins in presence of [gamma-33P]-ATP by scintillation counting method relative to control.
In series [2] the target is Macrophage colony-stimulating factor 1 receptor (Homo sapiens) (UniProt P07333). In words: Inhibition of recombinant human FMS (538 to end residues) at 1 uM using KKKSPGEYVNIEF as substrate incubated for 40 mins in presence of [gamma-33P]-ATP by scintillation counting method relative to control.
Series [3] concerns the target MAP kinase-interacting serine/threonine-protein kinase 2 (Homo sapiens) (UniProt Q9HBH9). Description: Inhibition of recombinant human full length MNK2 at 1 uM using myelin basic protein as substrate incubated for 40 mins in presence of [gamma-33P]-ATP by scintillation counting method relative to control.
The test system of series [4] is T47D. In words: Induction of cell cycle arrest in human T47D cells assessed as decrease in cell accumulation in S phase at 20 to 40 nM incubated for 36 hrs by propidium iodide staining based flow cytometry. It is filed as functional. In short, it runs like this:
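Cells were treated with graded concentrations for 36 h, then fixed overnight in 70% ice-cold ethanol at 4°C and resuspended in PBS. Staining used 50 µg/ml PI plus 5 µg/ml RNase at 37°C for 30 min. DNA content was analysed by FACS to give G0/G1, S and G2/M fractions.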
For orientation: In flow cytometry, cells or beads pass a laser one at a time.

Series [5] concerns Angiopoietin-1 receptor (Homo sapiens), Q02763 [Y897S]. In words: Inhibition of recombinant human TIE2 Y897S mutant (771 to end residues) at 1 uM using EFPIYDFLPAKKK as substrate incubated for 40 mins in presence of [gamma-33P]-ATP by scintillation counting method relative to control.
The nature of series [6]: Tmax in Sprague-Dawley rat at 10 mg/kg, iv by HPLC-MS analysis. In kind it is ADME, organism-based. Conditions: in vivo.
The next series has as its system HeLa. In words: Antiproliferative activity against human HeLa cells assessed as reduction in cell viability measured after 72 hrs by CCK8 assay. In kind it is functional, cell-based. An outline of the steps: as §1
Series [7] deals with Serine/threonine-protein kinase 26 (Homo sapiens) (UniProt Q9P289). Description: Inhibition of recombinant human MST4 (4 to 304 residues) at 1 uM using RLGRDKYKTLRQIRQ as substrate incubated for 40 mins in presence of [gamma-33P]-ATP by scintillation counting method relative to control.
Series [8] concerns T47D. In words: Antiproliferative activity against human T47D cells assessed as reduction in cell viability measured after 72 hrs by CCK8 assay. In kind it is functional, cell-based. An outline of the steps:
as §1

The test system of series [9] is MDA-MB-231. Description: Antiproliferative activity against human MDA-MB-231 cells assessed as reduction in cell viability measured after 72 hrs by CCK8 assay. Conditions: MDA-MB-231, 72 h. It is filed as functional, cell-based. In short, it runs like this:
as §1

Series [10] has as its target T1, Vascular endothelial growth factor receptor 2 (Homo sapiens, UniProt P35968). In words: Inhibition of recombinant human VEGFR2 (790 to end residues) using myelin ba as substrate at 1 uM incubated for 40 mins by [gamma-33P]-ATP based radiometric assay relative to control. An outline of the steps:
(§2)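 Kinase panel profiling at 1 μM performed by Eurofins KinaseProfiler; percent inhibition reported as mean of two independent experiments.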

Series [11] deals with MDA-MB-231. Description: Induction of apoptosis in human MDA-MB-231 cells assessed as increase in late apoptotic cells at 20 to 40 nM incubated for 48 hrs by annexin V FITC and propidium iodide staining based flow cytometry. In kind it is functional, cell-based. An outline of the steps: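 Annexin V-FITC/PI double staining with flow-cytometric readout. MDA-MB-231, T-47D, SiHa and HeLa cells were treated with graded concentrations for 48 h. MDA-MB-231 and T-47D were grown in DMEM and SiHa in 1640 medium, each with 10% FBS and 1% penicillin/streptomycin at 37°C under 5% CO2. Early- and late-stage apoptotic fractions were scored.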

Series [12] addresses Serine/threonine-protein kinase 25 (Homo sapiens) (UniProt O00506). In words: Inhibition of recombinant human STK25 (1 to 308 residues) at 1 uM using RLGRDKYKTLRQIRQ as substrate incubated for 40 mins in presence of [gamma-33P]-ATP by scintillation counting method relative to control.
Series [13] relates to HUVEC. In words: Antiproliferative activity against HUVEC cells assessed as reduction in cell viability measured after 72 hrs by CCK8 assay. In kind it is functional, cell-based. Conditions: Homo sapiens. In short, it runs like this:
as §1
Background: Tetrazolium assays rely on reduction of a dye to a coloured formazan, in cell work by metabolically active cells.

Series [14] deals with Serine/threonine-protein kinase 38-like (Homo sapiens) (UniProt Q9Y2H1). In words: Inhibition of recombinant human NDR2 (83 to end residues) at 1 uM using RSRSRSRSRSRSRSR as substrate incubated for 40 mins in presence of [gamma-33P]-ATP by scintillation counting method relative to control.
Series [15] deals with Casein kinase II subunit alpha (Homo sapiens) (UniProt P68400). In words: Inhibition of recombinant full length human CK2alpha1 at 1 uM using RRRDDDSDDD as substrate incubated for 40 mins in presence of [gamma-33P]-ATP by scintillation counting method relative to control. In short, it runs like this: as §2
Series [16] addresses Fibroblast growth factor receptor 1 (Homo sapiens) (UniProt P11362). Description: Inhibition of recombinant human FGFR1 (456 to 765 residues) at 1 uM using KKKSPGEYVNIEFG as substrate incubated for 40 mins in presence of [gamma-33P]-ATP by scintillation counting method relative to control. An outline of the steps: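 Tested at a single 1 uM in an outsourced commercial kinase-profiling panel, read as percent inhibition. Each value is the mean of two independent experiments.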

The target in series [17] is Insulin receptor (Homo sapiens) (UniProt P06213). Description: Inhibition of recombinant human IR (1005 to 1310 residues) at 1 uM using KKKSPGEYVNIEFG as substrate incubated for 40 mins in presence of [gamma-33P]-ATP by scintillation counting method relative to control.
Series [18] deals with HUVEC. Description: Antiangiogenic activity against HUVEC cells assessed as reduction in tube formation at 20 to 40 nM incubated for 6 hrs by light microscopy. It is filed as functional, cell-based. Conditions: Homo sapiens. In short, it runs like this: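 HUVECs, 4×10⁴ cells/well, were seeded on Matrigel that had been solidified at 37°C for 30 min. Cells were treated with compound or vehicle at 37°C for 6 h. Three random fields were counted and photographed under a light microscope.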

Series [19] addresses Dual specificity mitogen-activated protein kinase kinase 3 (Homo sapiens) (UniProt P46734). Description: Inhibition of recombinant human MKK3 at 1 uM incubated for 40 mins in presence of [gamma-33P]-ATP by scintillation counting method relative to control.
Series [20] addresses T1, Vascular endothelial growth factor receptor 2. Conditions: HUVEC, 40 nM.
For series [21] the target is unchanged. Conditions: HUVEC, 40 nM. This is another data set of the same source.

T1 sequence (P35968 whole entry): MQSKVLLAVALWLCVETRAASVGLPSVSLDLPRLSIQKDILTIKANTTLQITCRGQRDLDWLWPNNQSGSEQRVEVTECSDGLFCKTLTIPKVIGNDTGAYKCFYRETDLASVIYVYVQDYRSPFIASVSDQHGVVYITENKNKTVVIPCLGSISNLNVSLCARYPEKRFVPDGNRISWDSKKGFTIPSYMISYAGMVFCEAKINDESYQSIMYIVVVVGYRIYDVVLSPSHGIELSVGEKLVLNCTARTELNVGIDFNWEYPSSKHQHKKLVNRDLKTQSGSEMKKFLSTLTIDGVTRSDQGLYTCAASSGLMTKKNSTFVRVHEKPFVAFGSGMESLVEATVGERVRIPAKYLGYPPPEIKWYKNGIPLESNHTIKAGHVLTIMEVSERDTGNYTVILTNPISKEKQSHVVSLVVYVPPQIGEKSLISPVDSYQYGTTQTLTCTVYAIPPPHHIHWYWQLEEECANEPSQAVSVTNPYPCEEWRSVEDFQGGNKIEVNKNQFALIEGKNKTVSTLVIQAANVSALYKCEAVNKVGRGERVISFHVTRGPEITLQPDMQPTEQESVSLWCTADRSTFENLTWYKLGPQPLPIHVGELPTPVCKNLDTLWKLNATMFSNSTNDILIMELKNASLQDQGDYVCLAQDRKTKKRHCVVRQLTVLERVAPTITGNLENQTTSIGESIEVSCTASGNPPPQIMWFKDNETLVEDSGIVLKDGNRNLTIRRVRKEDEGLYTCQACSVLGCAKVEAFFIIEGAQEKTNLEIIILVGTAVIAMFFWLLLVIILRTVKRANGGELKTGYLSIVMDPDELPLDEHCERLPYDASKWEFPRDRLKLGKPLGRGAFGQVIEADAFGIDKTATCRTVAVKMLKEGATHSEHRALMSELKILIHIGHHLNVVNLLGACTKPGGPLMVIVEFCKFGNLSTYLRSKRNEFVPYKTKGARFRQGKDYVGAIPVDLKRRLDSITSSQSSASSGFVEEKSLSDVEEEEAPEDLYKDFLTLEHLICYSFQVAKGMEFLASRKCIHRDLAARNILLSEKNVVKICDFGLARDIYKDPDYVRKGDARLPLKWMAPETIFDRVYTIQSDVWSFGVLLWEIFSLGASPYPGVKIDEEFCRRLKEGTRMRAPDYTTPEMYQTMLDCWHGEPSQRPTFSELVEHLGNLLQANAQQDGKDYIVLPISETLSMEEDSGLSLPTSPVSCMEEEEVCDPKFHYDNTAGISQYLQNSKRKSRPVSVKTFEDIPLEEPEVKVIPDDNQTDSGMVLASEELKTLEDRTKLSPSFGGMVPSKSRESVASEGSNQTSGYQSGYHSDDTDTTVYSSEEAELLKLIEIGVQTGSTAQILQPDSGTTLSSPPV
Sequence of MAP kinase-interacting serine/threonine-protein kinase 2 (Homo sapiens) (Q9HBH9 whole entry, looked up): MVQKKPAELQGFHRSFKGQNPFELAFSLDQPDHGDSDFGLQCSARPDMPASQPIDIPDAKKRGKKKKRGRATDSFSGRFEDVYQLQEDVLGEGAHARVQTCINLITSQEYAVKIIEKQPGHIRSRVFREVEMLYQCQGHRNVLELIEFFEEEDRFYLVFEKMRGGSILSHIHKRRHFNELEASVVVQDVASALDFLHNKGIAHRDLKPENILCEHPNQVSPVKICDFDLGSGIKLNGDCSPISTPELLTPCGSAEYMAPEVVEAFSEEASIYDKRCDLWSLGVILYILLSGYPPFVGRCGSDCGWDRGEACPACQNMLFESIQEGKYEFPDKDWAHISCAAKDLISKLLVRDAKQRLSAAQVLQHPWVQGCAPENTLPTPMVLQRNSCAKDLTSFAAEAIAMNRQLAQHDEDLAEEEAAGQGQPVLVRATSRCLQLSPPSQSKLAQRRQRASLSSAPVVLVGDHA
Sequence of Serine/threonine-protein kinase 25 (Homo sapiens) (O00506 whole entry, looked up, the tested form may be a part): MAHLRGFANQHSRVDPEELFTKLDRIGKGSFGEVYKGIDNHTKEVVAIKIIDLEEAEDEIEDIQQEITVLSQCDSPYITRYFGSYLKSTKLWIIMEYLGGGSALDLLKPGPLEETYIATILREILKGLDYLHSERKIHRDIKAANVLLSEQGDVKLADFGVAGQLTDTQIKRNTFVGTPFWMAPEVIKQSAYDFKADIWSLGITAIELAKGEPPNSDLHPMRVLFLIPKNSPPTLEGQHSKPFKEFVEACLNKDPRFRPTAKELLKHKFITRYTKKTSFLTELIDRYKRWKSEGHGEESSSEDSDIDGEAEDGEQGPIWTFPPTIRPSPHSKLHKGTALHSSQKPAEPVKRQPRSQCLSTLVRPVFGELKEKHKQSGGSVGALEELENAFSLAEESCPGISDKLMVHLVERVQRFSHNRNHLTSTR
Sequence of Angiopoietin-1 receptor (Homo sapiens), Q02763 [Y897S] (Q02763 whole entry Y897S): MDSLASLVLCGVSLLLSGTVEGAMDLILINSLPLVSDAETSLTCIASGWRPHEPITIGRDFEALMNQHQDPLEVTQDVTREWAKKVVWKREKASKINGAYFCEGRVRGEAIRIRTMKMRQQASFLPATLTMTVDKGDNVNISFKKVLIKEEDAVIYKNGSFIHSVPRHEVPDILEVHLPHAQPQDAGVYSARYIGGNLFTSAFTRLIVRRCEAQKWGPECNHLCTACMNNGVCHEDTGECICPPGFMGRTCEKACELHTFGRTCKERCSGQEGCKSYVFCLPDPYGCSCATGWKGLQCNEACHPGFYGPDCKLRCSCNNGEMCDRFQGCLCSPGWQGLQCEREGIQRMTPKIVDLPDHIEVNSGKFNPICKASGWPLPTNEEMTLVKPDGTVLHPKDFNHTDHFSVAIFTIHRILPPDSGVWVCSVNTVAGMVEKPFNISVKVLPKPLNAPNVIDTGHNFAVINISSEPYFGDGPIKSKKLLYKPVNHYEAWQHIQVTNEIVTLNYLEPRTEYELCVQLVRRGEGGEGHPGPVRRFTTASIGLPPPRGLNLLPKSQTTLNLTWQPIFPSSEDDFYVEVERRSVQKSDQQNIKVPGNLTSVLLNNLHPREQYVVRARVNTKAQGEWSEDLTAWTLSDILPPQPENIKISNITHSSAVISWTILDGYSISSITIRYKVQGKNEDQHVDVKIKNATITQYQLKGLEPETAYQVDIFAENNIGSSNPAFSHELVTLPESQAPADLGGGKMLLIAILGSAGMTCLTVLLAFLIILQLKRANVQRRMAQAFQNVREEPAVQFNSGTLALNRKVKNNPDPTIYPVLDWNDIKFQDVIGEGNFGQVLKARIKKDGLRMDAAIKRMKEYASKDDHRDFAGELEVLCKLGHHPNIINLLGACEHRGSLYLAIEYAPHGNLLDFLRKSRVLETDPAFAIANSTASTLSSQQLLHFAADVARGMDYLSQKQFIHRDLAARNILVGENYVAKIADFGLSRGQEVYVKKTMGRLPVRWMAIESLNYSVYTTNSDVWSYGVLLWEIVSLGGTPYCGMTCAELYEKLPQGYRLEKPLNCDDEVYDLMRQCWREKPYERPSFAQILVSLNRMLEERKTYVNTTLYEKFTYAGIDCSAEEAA
Sequence of Casein kinase II subunit alpha (Homo sapiens) (P68400 whole entry, looked up, the tested form may be a part): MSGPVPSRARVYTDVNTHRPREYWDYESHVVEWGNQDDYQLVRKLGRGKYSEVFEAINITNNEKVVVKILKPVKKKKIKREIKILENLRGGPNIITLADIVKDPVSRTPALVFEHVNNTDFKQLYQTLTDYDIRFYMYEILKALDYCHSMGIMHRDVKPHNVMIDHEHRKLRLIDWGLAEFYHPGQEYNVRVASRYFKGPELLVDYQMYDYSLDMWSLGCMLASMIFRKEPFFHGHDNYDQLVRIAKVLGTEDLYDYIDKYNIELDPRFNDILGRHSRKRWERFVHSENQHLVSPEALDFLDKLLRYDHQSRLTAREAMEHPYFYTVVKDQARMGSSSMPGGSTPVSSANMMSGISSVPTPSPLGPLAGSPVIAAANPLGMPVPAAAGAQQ
Sequence of Serine/threonine-protein kinase 26 (Homo sapiens) (Q9P289 2-416 limits assumed): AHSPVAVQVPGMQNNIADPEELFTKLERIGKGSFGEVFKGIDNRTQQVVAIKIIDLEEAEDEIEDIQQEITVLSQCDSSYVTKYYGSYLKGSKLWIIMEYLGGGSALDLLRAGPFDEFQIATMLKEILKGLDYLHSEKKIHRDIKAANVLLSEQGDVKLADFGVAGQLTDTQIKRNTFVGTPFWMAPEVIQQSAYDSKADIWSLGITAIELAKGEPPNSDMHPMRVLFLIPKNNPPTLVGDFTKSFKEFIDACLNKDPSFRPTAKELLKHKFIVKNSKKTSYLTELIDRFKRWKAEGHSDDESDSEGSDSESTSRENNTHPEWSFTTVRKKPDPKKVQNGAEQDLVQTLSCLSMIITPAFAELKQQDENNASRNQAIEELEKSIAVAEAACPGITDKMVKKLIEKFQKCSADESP
Sequence of Dual specificity mitogen-activated protein kinase kinase 3 (Homo sapiens) (P46734 whole entry): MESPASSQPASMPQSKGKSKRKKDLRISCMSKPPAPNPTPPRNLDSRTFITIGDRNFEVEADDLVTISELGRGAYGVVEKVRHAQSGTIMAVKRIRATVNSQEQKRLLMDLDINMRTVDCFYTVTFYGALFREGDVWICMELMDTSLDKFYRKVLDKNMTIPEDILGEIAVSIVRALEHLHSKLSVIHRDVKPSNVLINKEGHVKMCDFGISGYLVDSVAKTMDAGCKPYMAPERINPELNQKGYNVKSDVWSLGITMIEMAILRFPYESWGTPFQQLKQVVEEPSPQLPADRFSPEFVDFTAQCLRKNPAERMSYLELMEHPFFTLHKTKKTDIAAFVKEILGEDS
Sequence of Serine/threonine-protein kinase 38-like (Homo sapiens) (Q9Y2H1 2-464 limits assumed): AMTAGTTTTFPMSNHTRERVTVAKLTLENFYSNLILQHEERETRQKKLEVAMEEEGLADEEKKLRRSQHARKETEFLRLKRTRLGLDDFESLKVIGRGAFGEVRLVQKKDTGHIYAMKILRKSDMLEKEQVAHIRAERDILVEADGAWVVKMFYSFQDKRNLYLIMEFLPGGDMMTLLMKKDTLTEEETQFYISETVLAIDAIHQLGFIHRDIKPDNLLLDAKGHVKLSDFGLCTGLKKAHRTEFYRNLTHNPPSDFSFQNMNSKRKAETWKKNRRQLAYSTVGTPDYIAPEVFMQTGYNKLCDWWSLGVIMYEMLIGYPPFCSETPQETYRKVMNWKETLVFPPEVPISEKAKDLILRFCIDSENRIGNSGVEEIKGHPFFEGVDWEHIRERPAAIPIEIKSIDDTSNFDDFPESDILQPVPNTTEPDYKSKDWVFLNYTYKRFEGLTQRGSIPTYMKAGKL

For `Cc1ccc(NC(=O)C2(C(=O)Nc3ccc(Nc4ncc(F)c(-c5cc(F)c6nc(C)n(C(C)C)c6c5)n4)cc3)CC2)cc1`, the IC50 with SiHa was 50 nM; in the series with HeLa it was 71.5 to 72 nM; in the series with T47D [8], 16 to 16.4 nM; in the series with MDA-MB-231 [9], 38 nM; with HUVEC [13], 36 nM. Moreover, the inhibition came to 7% in series [1]; 64% in series [2]; 10% in [3]; 51% in series [5]; 48% in [7]; 95% in series [10]. Further, the inhibition turned out to be 26% in series [12]; 33% in series [14]; 36% in series [15]; 0% in [16]; 35% in [17]; 8% in [19]. Moreover, the result in the series on T47D [4] and in the series on MDA-MB-231 [11] was Active. Further, the Tmax in series [6] is 5 min. Further, in the series on HUVEC [18], the inhibition entry is “Active”.
Consider `COc1cc2nccc(Oc3ccc(NC(=O)C4(C(=O)Nc5ccc(F)cc5)CC4)cc3)c2cc1OC` [CABOZANTINIB], for which the IC50 with SiHa is 7940 nM; with HeLa it was above 10000 nM; with T47D [8], 4790 nM; with MDA-MB-231 [9] it was 5080 nM; with HUVEC [13], 7670 nM. Also, the inhibition result (in series [20]; in series [21]; in the series on HUVEC [18]) was “Active” each time. Also, the inhibition in [10] was determined as 101%.
